{"data": "Assay results collected from several papers", "SLC22A11": "Solute carrier family 22 member 11 (SLC22A11, Homo sapiens, UniProt Q9NSA0)", "SLK": "STE20-like serine/threonine-protein kinase (SLK, Homo sapiens, UniProt Q9H2G2)", "CD209": "CD209 antigen (CD209, Homo sapiens, UniProt Q9NNX6)", "note": "Each line is one published result; the experiments were not run side by side."}
{"SMILES": "O=C(O)CCc1nc(-c2ccccc2)c(-c2ccccc2)o1", "target": "SLC22A11", "assay": "transporter uptake, inhibitor", "conditions": "25 µM", "measurement": "inhibition", "value": "81.6%"}
{"SMILES": "COc1ccc2oc(-c3ccc4nc(N)oc4c3)c/c(=N\\c3ccccc3NC(=O)CCN)c2c1", "target": "Transient receptor potential cation channel subfamily M member 7 (TRPM7, Homo sapiens, UniProt Q96QT4)", "assay": "binding", "conditions": "1 µM", "measurement": "remaining binding", "value": "106%"}
{"SMILES": "Cc1cc(S(=O)(=O)N[C@H]2CC[C@H](CN3CCN(c4ccc(C5CCC(=O)NC5=O)cc4F)CC3)CC2)ccc1Nc1ncc(C(F)(F)F)c(N2CCC[C@](C)(O)C2)n1 (stereo partly drawn)", "target": "SLK", "assay": "binding, competition with immobilised ligand", "conditions": "1 µM", "measurement": "remaining binding", "value": "55%"}
{"SMILES": "CCCCC1C(=O)N(c2ccccc2)N(c2ccccc2)C1=O", "target": "SLC22A11", "assay": "transporter uptake, inhibitor", "conditions": "25 µM", "measurement": "inhibition", "value": "82.7%"}
{"SMILES": "C[C@]1(O)CCCN(c2nc(Nc3ccc(S(=O)(=O)N[C@H]4CC[C@H](CN5CCN(c6ccc(C7CCC(=O)NC7=O)cc6F)CC5)CC4)cc3Cl)ncc2C(F)(F)F)C1 (stereo partly drawn)", "target": "Serine/threonine-protein kinase RIO1 (RIOK1, Homo sapiens, UniProt Q9BRS2)", "assay": "binding, competition with immobilised ligand", "conditions": "1 µM", "measurement": "remaining binding", "value": "88%"}
{"SMILES": "C#Cc1cc(-c2cc(Nc3nc(N[C@@H](C)c4ccc(F)cn4)ncc3Cl)n[nH]2)ccc1C=O", "target": "Serine/threonine-protein kinase SIK2 (SIK2, Homo sapiens, UniProt Q9H0K1)", "assay": "enzyme activity, inhibitor", "conditions": "0.2 µM", "measurement": "inhibition", "value": "97.4%"}
{"SMILES": "O=C(ON1C(=O)CCC1=O)c1cc(C(F)(F)F)cc(C(F)(F)F)c1", "target": "CD209", "assay": "cell-free assay", "conditions": "pH 7.4", "measurement": "kinact", "value": "0.00574 s⁻¹"}
{"SMILES": "CN(CCOc1ccc(CC2SC(=O)NC2=O)cc1)c1ccccn1 (stereo not drawn)", "target": "SLC22A11", "assay": "transporter uptake, inhibitor", "conditions": "25 µM", "measurement": "inhibition", "value": "94.1%"}
{"SMILES": "C[C@]1(O)CCCN(c2nc(Nc3ccc(S(=O)(=O)N[C@H]4CC[C@H](CN5CCN(c6ccc(C7CCC(=O)NC7=O)cc6F)CC5)CC4)cc3F)ncc2C(F)(F)F)C1 (stereo partly drawn)", "target": "SLK", "assay": "binding, competition with immobilised ligand", "conditions": "1 µM", "measurement": "remaining binding", "value": "34%"}
{"SMILES": "Cc1cc(O)c(-c2ccc([C@@H](C)CN(C)C)cc2)c2c1[nH]c(=O)c1sccc12", "target": "Receptor-interacting serine/threonine-protein kinase 4 (RIPK4, Homo sapiens, UniProt P57078)", "assay": "enzyme activity, inhibitor", "conditions": "0.1 µM", "measurement": "inhibition", "value": "0.327%"}
{"SMILES": "C1=C/COCc2cc(ccc2OCCN2CCCC2)Nc2nccc(n2)-c2cccc(c2)COC/1", "target": "Tyrosine-protein kinase ABL1 (ABL1, Homo sapiens, UniProt P00519, T315I)", "assay": "binding", "conditions": "0.1 µM", "measurement": "remaining binding", "value": "13%"}
{"SMILES": "COc1c(Nc2cc(C(F)(F)F)cc(C(F)(F)F)c2)c(=O)c1=O", "target": "CD209", "assay": "cell-free assay, inhibitor", "conditions": "pH 7.4", "measurement": "kinact/KI", "value": "0.916 M⁻¹ s⁻¹"}
{"SMILES": "CC(=O)Oc1ccccc1C(=O)Nc1ncc([N+](=O)[O-])s1", "target": "SLC22A11", "assay": "transporter uptake, inhibitor", "conditions": "25 µM", "measurement": "inhibition", "value": "76.5%"}
{"SMILES": "NC/C(=C\\F)COc1cccc(Cn2c(=S)[nH]c(=O)c3[nH]cnc32)c1", "target": "Diamine oxidase [copper-containing] (AOC1, Homo sapiens, UniProt P19801)", "assay": "enzyme activity, inhibitor", "conditions": "1 µM", "measurement": "inhibition", "value": "2.46%"}
{"SMILES": "O=C(N/N=C/c1ccc([N+](=O)[O-])o1)c1cc([N+](=O)[O-])cc([N+](=O)[O-])c1O", "target": "SLC22A11", "assay": "transporter uptake, inhibitor", "conditions": "25 µM", "measurement": "inhibition", "value": "78.3%"}
{"SMILES": "CCN1/C(=C/C(C)=O)Sc2ccc(F)cc21", "target": "Delta-type opioid receptor (OPRD1, Homo sapiens, UniProt P41143)", "assay": "ligand displacement, radioligand", "conditions": "10 µM", "measurement": "inhibition", "value": "0.37%"}
{"SMILES": "Cc1cc(F)cc2c(CCC(=O)N[C@@H]3C(=O)NC[C@H]3O)c(-c3ccc(F)cc3)[nH]c12", "target": "Alpha-2A adrenergic receptor (ADRA2A, Homo sapiens, UniProt P08913)", "assay": "cell-free assay", "conditions": "10 µM", "measurement": "inhibition", "value": "26%"}
{"SMILES": "CCCCC(=O)Nc1ccc(-c2ccc3ncn(CCC)c(=O)c3c2)cn1", "target": "Misshapen-like kinase 1 (MINK1, Homo sapiens, UniProt Q8N4C8)", "assay": "binding, competition with immobilised ligand", "conditions": "0.5 µM", "measurement": "remaining binding", "value": "99%"}
